Assays:
L1210 [1] = assay: Maximal tolerated dose for anti-tumor activity in vivo on L1210-infected mice; format: functional, Mus musculus
Nucleic Acid = assay: Binding affinity for DNA; format: nucleic-acid assay
Procedure, shortened: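 Fluorometric competition with ethidium dimer (6.4 × 10^-7 M) pre-equilibrated 24 h with calf thymus DNA (1.6 × 10^-6 M base pairs). Drug was added at varying concentrations. Fluorescence was excited at 540 nm and read at 610 nm. Bound ethidium dimer per base pair was derived, and computed displacement curves were fitted to the experimental ones to give apparent affinity constants (M^-1).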

L1210 [2] = assay: Dose required to inhibit the cloning efficiency to a factor of 37%,measured in vitro on L1210 cells after 24-h exposure
L1210 [3] = assay: Optimal dose for anti-tumor activity in vivo on L1210-infected mice; format: functional, Mus musculus
L1210 [4] = assay: Dose that inhibits 50% of the L1210 cell growth after 24 hr exposure to the compound.; format: functional; conditions: Mus musculus, L1210, 24 h; read-out: ED50 (the source's name)
Escherichia coli = assay: Cytotoxicity on Escherichia coli polA strain mutant expressed as dose required to inhibit 37% of cell growth; format: functional
Mus musculus = species: Mus musculus; assay: Treated mean survival time per control mean survival time.; format: functional

Structure (SMILES): COc1ccc2nc3cc(Cl)ccc3c(NCCN3CCC(C4CCN(CC[n+]5ccc6ccc7[nH]c8ccc(OC)cc8c7c6c5)CC4)CC3)c2c1.[Cl-]
- MTD (L1210 [1]): 15 mg/kg
- K app x10e-7 (Nucleic Acid): 5 M⁻¹
- EC37 (L1210 [2]): 17 µM
- OD (L1210 [3]): 15 mg/kg
- EC50 (L1210 [4]): 2700 nM
- EC37 (Escherichia coli): 0.057 µM

Structure (SMILES): COc1ccc2c(c1)c1c3c[n+](CCN4CCC(CC5CCN(CC[n+]6ccc7ccc8c(c7c6)c6cc(OC)ccc6n8C)CC5)CC4)ccc3ccc1n2C.CS(=O)(=O)[O-].CS(=O)(=O)[O-]
- T/C (Mus musculus): 190%
- MTD (L1210 [1]): 10 mg/kg
- K app x10e-7 (Nucleic Acid): 20 M⁻¹
- EC37 (L1210 [2]): 0.013 µM
- OD (L1210 [3]): 3 mg/kg
- EC50 (L1210 [4]): 700 nM
- EC37 (Escherichia coli): 0.014 µM

Structure (SMILES): COc1ccc2nc3cc(Cl)ccc3c(NCCN3CCC(C4CCN(CC[n+]5ccc6ccc7c(c6c5)c5cc(OC)ccc5n7C)CC4)CC3)c2c1.CS(=O)(=O)[O-]
- MTD (L1210 [1]): 15 mg/kg
- K app x10e-7 (Nucleic Acid): 10 M⁻¹
- EC37 (L1210 [2]): >0.9 µM
- OD (L1210 [3]): 15 mg/kg
- EC50 (L1210 [4]): 240 nM
- EC37 (Escherichia coli): 0.029 µM

Structure (SMILES): COc1ccc2[nH]c3ccc4cc[n+](CCN5CCC(C6CCN(CC[n+]7ccc8ccc9[nH]c%10ccc(OC)cc%10c9c8c7)CC6)CC5)cc4c3c2c1.CS(=O)(=O)[O-].CS(=O)(=O)[O-]
- T/C (Mus musculus): 182%
- MTD (L1210 [1]): 10 mg/kg
- K app x10e-7 (Nucleic Acid): 1 M⁻¹
- EC37 (L1210 [2]): 0.024 µM
- OD (L1210 [3]): 10 mg/kg
- EC50 (L1210 [4]): 190 nM
- EC37 (Escherichia coli): 0.013 µM

Structure (SMILES): COc1ccc2c(c1)c1c3c[n+](CCCN4CCC(C5CCN(CC[n+]6ccc7ccc8c(c7c6)c6cc(OC)ccc6n8C)CC5)CC4)ccc3ccc1n2C.CS(=O)(=O)[O-].CS(=O)(=O)[O-]
- T/C (Mus musculus): 128%
- MTD (L1210 [1]): 10 mg/kg
- K app x10e-7 (Nucleic Acid): 1 M⁻¹
- EC37 (L1210 [2]): 0.112 µM
- OD (L1210 [3]): 10 mg/kg
- EC50 (L1210 [4]): > 900 nM
- EC37 (Escherichia coli): 0.025 µM

Structure (SMILES): COc1ccc2[nH]c3ccc4cc[n+](CCN5CCC(CCC6CCN(CC[n+]7ccc8ccc9[nH]c%10ccc(OC)cc%10c9c8c7)CC6)CC5)cc4c3c2c1.CS(=O)(=O)[O-].CS(=O)(=O)[O-]
- T/C (Mus musculus): 143%
- MTD (L1210 [1]): 20 mg/kg
- K app x10e-7 (Nucleic Acid): 7 M⁻¹
- EC37 (L1210 [2]): 0.22 µM
- OD (L1210 [3]): 5 mg/kg
- EC50 (L1210 [4]): 1340 nM
- EC37 (Escherichia coli): 0.015 µM

Structure (SMILES): COc1ccc2[nH]c3ccc4cc[n+](CCN5CCC(CCCC6CCN(CC[n+]7ccc8ccc9[nH]c%10ccc(OC)cc%10c9c8c7)CC6)CC5)cc4c3c2c1.CS(=O)(=O)[O-].CS(=O)(=O)[O-]
- MTD (L1210 [1]): 10 mg/kg
- K app x10e-7 (Nucleic Acid): 5 M⁻¹
- EC37 (L1210 [2]): 0.14 µM
- OD (L1210 [3]): 5 mg/kg
- EC50 (L1210 [4]): 340 nM
- EC37 (Escherichia coli): 0.087 µM

Structure (SMILES): COc1ccc2[nH]c3ccc4cc[n+](CCN5CCC(CC6CCN(CC[n+]7ccc8ccc9[nH]c%10ccc(OC)cc%10c9c8c7)CC6)CC5)cc4c3c2c1.CS(=O)(=O)[O-].CS(=O)(=O)[O-]
- T/C (Mus musculus): 175%
- MTD (L1210 [1]): 30 mg/kg
- K app x10e-7 (Nucleic Acid): 10 M⁻¹
- EC37 (L1210 [2]): 0.063 µM
- OD (L1210 [3]): 7 mg/kg
- EC50 (L1210 [4]): 1080 nM
- EC37 (Escherichia coli): 0.021 µM

Structure (SMILES): COc1ccc2c(c1)c1c3c[n+](CCN4CCC(C5CCN(CC[n+]6ccc7ccc8c(c7c6)c6cc(OC)ccc6n8C)CC5)CC4)ccc3ccc1n2C.CS(=O)(=O)[O-].CS(=O)(=O)[O-]
- T/C (Mus musculus): 178%
- MTD (L1210 [1]): 10 mg/kg
- K app x10e-7 (Nucleic Acid): 2 M⁻¹
- EC37 (L1210 [2]): 0.006 µM
- OD (L1210 [3]): 2.5 mg/kg
- EC50 (L1210 [4]): 360 nM
- EC37 (Escherichia coli): 0.013 µM

Structure (SMILES): COc1ccc2c(c1)c1c3c[n+](CCN4CCC(CCCC5CCN(CC[n+]6ccc7ccc8c(c7c6)c6cc(OC)ccc6n8C)CC5)CC4)ccc3ccc1n2C.CS(=O)(=O)[O-].CS(=O)(=O)[O-]
- MTD (L1210 [1]): 10 mg/kg
- K app x10e-7 (Nucleic Acid): 20 M⁻¹
- EC37 (L1210 [2]): 0.15 µM
- OD (L1210 [3]): 10 mg/kg
- EC50 (L1210 [4]): 260 nM
- EC37 (Escherichia coli): 0.009 µM

Structure (SMILES): COc1ccc2[nH]c3ccc4cc[n+](CCCN5CCC(C6CCN(CC[n+]7ccc8ccc9[nH]c%10ccc(OC)cc%10c9c8c7)CC6)CC5)cc4c3c2c1.CS(=O)(=O)[O-].CS(=O)(=O)[O-]
- T/C (Mus musculus): 137%
- MTD (L1210 [1]): 20 mg/kg
- K app x10e-7 (Nucleic Acid): 5 M⁻¹
- EC37 (L1210 [2]): 0.09 µM
- OD (L1210 [3]): 10 mg/kg
- EC50 (L1210 [4]): 720 nM
- EC37 (Escherichia coli): 0.016 µM

Structure (SMILES): COc1ccc2c(c1)c1c3c[n+](CCN4CCC(CCC5CCN(CC[n+]6ccc7ccc8c(c7c6)c6cc(OC)ccc6n8C)CC5)CC4)ccc3ccc1n2C.CS(=O)(=O)[O-].CS(=O)(=O)[O-]
- T/C (Mus musculus): 170%
- MTD (L1210 [1]): 10 mg/kg
- K app x10e-7 (Nucleic Acid): 3 M⁻¹
- EC37 (L1210 [2]): 0.77 µM
- OD (L1210 [3]): 5 mg/kg
- EC50 (L1210 [4]): 900 nM
- EC37 (Escherichia coli): 0.225 µM
